Assay outcomes deposited in PubChem BioAssay by The Scripps Research Institute Molecular Screening Center.
This is a sample that favours compounds with a hit; in the whole collection about 2.7% have one here.
CHO parental Ca = ATP-evoked calcium signal inhibitors, parental CHO, primary screen, counter-screen for OX1R antagonist project, cell-based, fluorescence, Fluo-8 calcium dye. parental CHO-K1, ATP-induced calcium, Fluo-8 fluorescence. inhibition, % at 5.6 µM. 330,000 tested, 0.63% active. AID 463079, 2010;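 active = inhibition above that plate's mean sample inhibition plus 3 SD, cut at about 26% in these data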;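 also: 0% = ATP-challenged DMSO wells and 100% = DMSO wells without ATP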
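Material: Parental CHO cells | Reagent: ATP | Compound dosing: Single nominal dose of 5.6 µM per compound | Detection: Intracellular calcium via Fluo-8 no-wash fluorescent dye | Read-out: % inhibition of ATP-induced calcium mobilization | Benchmarks: Low control ATP plus DMSO, high control DMSO only | Replicates: Singlicate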
OX1R antag-1 = antagonists of human orexin 1 receptor (OX1R); 330,000 tested, 1.8% active; OX1R-expressing cells, FRET antagonist read-out; inhibition, % at 6.6 µM; in the data active = inhibition mostly above about 38%, no sharp cut-off; inactive = mostly below about 40%;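 also: 0% = agonist challenge alone and 100% = reference antagonist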
Target sequence (O43613 whole entry, looked up): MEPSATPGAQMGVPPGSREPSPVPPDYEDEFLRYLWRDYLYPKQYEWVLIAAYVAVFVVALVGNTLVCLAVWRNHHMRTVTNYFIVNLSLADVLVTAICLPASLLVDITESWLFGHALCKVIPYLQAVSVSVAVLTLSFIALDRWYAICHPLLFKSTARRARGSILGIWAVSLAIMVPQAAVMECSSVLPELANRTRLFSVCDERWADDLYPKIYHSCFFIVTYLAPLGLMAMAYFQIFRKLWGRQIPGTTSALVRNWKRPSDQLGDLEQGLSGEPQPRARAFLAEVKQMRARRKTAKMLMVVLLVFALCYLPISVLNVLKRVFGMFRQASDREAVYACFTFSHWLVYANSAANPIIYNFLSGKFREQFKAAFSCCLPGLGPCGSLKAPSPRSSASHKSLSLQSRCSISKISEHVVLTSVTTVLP
OXTR ag = human OXTR agonists, primary screen, fluorescence, CHO-OTR cells, Fluo-8 calcium | AID 2435, 2010 | activation, % at 3 µM | 320,000 tested, 0.32% active | Fluo-8 calcium fluorescence; normalized: DMSO 0%, oxytocin 100% | Oxytocin receptor (Homo sapiens), P30559;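 active = activation above the mean of all tested compounds plus 3 SD, cutoff set per screening run, cut at about 20% in these data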;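 also: peak over basal fluorescence ratio from a 100 s FLIPR kinetic read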
OXTR potentiate = human OXTR potentiators, primary screen, fluorescence, CHO-OTR cells, Fluo-8 calcium. 320,000 tested, 0.061% active. Fluo-8 calcium fluorescence, potentiator mode; 0% = oxytocin EC15, 100% = EC100. Oxytocin receptor (Homo sapiens), P30559. activation, % at 3 µM;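 active = activation above that plate's cutoff, the mean activation of tested compounds plus 3 SD, cut at about 6.6% in these data, passing the limit was not always enough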;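 also: 100% uses oxytocin at 75 nM as the full agonist control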
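assay system = CHO-OTR cells, human receptor | schedule = compound 6 min at room temperature before oxytocin, 100 s read | detection = Fluo-8 intracellular calcium fluorescence, ex 470-495, em 515-575 nm | evaluation = normalized max/min fluorescence ratio, % activation | control set = EC15 oxytocin alone as 0%, 75 nM oxytocin (EC100) as 100%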
V1aR counter = agonists of human V1a receptor, primary screen, counter-screen for OXTR agonist project, fluorescence, CHO-V1R cells | Vasopressin V1a receptor (Homo sapiens), P37288 | Fluo-8 calcium fluorescence, agonist mode; 0% DMSO, 100% 3 nM vasopressin | activation, % at 3 µM | 320,000 tested, 0.25% active;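 active = activation above the mean activation of all tested compounds plus 3 SD, per screening run, cut at about 20% in these data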;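 also: signal is peak over basal fluorescence ratio across a 100 second FLIPR read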
OX1R antag-2 = OX1R (HCRTR1) antagonists, primary screen, fluorescence, CHO/OX1R cells, Fluo-8 calcium, orexin A | Orexin/Hypocretin receptor type 1 (Homo sapiens), O43613 | Fluo-8 calcium fluorescence | inhibition, % at 5 µM | 330,000 tested, 0.43% active | AID 434989, 2010;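 active = inhibition above its plate's threshold, mean inhibition of all tested compounds on the plate plus 3 SD, cut at about 37% in these data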;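 also: 0% = orexin A challenge wells and 100% = SB-334867-A antagonist wells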
OX1R Ca confirm = OX1R (HCRTR1) antagonists, confirmation, fluorescence, CHO/OX1R cells, Fluo-8 calcium, orexin A. AID 492963, 2010. 1,100 tested, 38% active. inhibition, % at 5 µM. orexin A calcium Fluo-8 fluorescence. shares compounds with OX1R antag-2; in the data active = inhibition above about 29%;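 also: 0% = agonist challenge alone and 100% = reference antagonist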
CHO Ca triplic = ATP-evoked calcium inhibition in parental CHO, counter-screen for OX1R antagonist project, cell-based, fluorescence, CHO-K1, triplicate; shares compounds with OX1R antag-2; ATP-induced calcium, Fluo-8 fluorescence; inhibition, % at 5.6 µM; 1,100 tested, 9.3% active;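 active = inhibition above a per-plate limit, the mean inhibition of that plate's test compounds plus 3 SD, cut at about 25% in these data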;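 also: 0% = ATP challenge with DMSO and 100% = DMSO without ATP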
Numbers without * were called inactive; nt = no result shown.

SMILES	CHO parental Ca	OX1R antag-1	OXTR ag	OXTR potentiate	V1aR counter	OX1R antag-2	OX1R Ca confirm	CHO Ca triplic
C=CCn1c(SCC(=O)c2ccc(Br)cc2)nnc1C(CC(C)C)NC(=O)c1cccs1 (stereo unspecified)	-32.1	8.9	-1.3	-6.7	0.7	-22.0	nt	nt
CC(C)c1ccc(C2c3[nH]c4ccccc4c3C[C@H]3C(=O)N(c4ccccc4C(=O)N4CCC(C(=O)O)CC4)C(=O)N23)cc1 (stereo partly specified)	-5.7	8.1	-0.1	-0.9	0.7	0.5	nt	nt
CCN(CC(=O)Nc1cc(S(=O)(=O)N2CCOCC2)ccc1Cl)Cc1ccccc1	-20.1	20.1	3.7	-6.1	6.9	55.5*	14.0	3.7
CC(OC(=O)Cn1nnc2ccccc21)C(=O)NC1CCCC1 (stereo unspecified)	-6.1	0.9	0.7	-4.5	0.0	-1.8	nt	nt
CCN1C(=O)c2cccc3c(S(=O)(=O)Nc4ccncc4)ccc1c23	-1.9	18.1	-0.3	-8.3	0.3	-18.9	nt	nt
O=C(Nc1csc([N+](=O)[O-])c1)Nc1ccccc1Cl	3.4	44.5	5.4	-15.1	8.4	35.4	1.2	41.9*
COc1ccc2c(c1)CC(N1CCN(C)CC1)c1cc(OC)ccc1S2 (stereo unspecified)	19.1	15.8	33.9*	-20.6	25.3*	45.2*	21.2	11.2
COc1ccc(S(=O)(=O)Nc2ccc(S(=O)(=O)N3CCOCC3)cc2)cc1	-5.4	16.9	8.7	-12.1	3.4	-10.7	nt	nt
CCOc1ccc(OCCC(=O)NNC(=O)c2cc(OC)c(OC)c(OC)c2)cc1	-6.3	13.6	-1.6	-4.6	-0.7	-25.5	nt	nt
CC1(c2ccc([N+](=O)[O-])cc2)NC(=O)N(CC(=O)Nc2ccc(N3CCCCC3)cc2)C1=O (stereo unspecified)	17.6	6.1	11.0	-13.6	11.3	20.6	47.9*	19.7
CC(/C=N/Nc1nc(C)cc(C)n1)=C\c1ccc(C(C)C)cc1	-14.2	-1.0	-0.8	-5.4	1.6	-20.2	nt	nt
CN1CCN(c2cc(N3CCN(C(=O)c4ccco4)CC3)c3c4c(onc24)-c2ccccc2C3=O)CC1	-11.4	38.1	0.2	-3.1	-0.2	-33.0	nt	nt
CCOc1ccc(OCCCC(=O)NCCc2ccc(OC)cc2)cc1	-4.9	0.8	-1.1	-0.2	2.9	-4.3	nt	nt
CCSc1nnc(SCC(=O)Nc2cc(C)on2)s1	-6.4	4.2	0.7	4.5	2.0	3.5	nt	nt
O=C(N/N=C/c1ccccn1)c1cc(-c2ccc(Br)cc2)nc2ccccc12	20.2	24.0	-1.9	-8.5	0.8	50.0*	39.8*	23.0
COc1ccc2c(n1)Sc1nc3ccccc3nc1N2	24.3	29.5	85.5*	-20.5	56.5*	34.9	47.3*	37.3*
COc1cc(OC)cc(C(=O)NN2CCOCC2)c1	-4.7	3.8	0.2	-12.9	1.5	-5.2	nt	nt
COc1ccc(NC(=O)C2CCCN2S(=O)(=O)c2cccc3cccnc23)cc1OC (stereo unspecified)	-7.4	31.1	0.3	0.4	0.2	-8.6	nt	nt
CC1CCN(C(=O)COC(=O)c2ccc(Br)o2)CC1	-8.3	13.0	0.8	-4.0	-0.3	4.4	nt	nt
Cc1cc(C)c(S(=O)(=O)Nc2ccccc2C(=O)N2CCCC2)c(C)c1	-9.0	21.0	-0.5	-6.2	0.1	-9.1	nt	nt
O=C(CN1C2CCCC1CC(NC(=O)C1CCCCC1)C2)NCc1ccc(F)cc1 (stereo unspecified)	-20.1	6.9	-0.1	-13.4	-0.5	-26.3	nt	nt
Cc1ccc(S(=O)(=O)NCc2ccc(C(=O)NC3CCC(O)CC3)cc2)cc1C (stereo unspecified)	-20.0	9.7	0.6	2.7	0.2	-16.9	nt	nt
Cc1ccc2c(c1)N(C(=O)CCC(=O)Nc1ccccc1Cl)CC(C)O2 (stereo unspecified)	-14.2	14.3	-2.3	-4.4	-0.8	-20.7	nt	nt
CCOc1ccccc1NC(=O)NNC(=O)COc1cccc(C)c1C	5.5	10.5	-0.1	-9.2	3.6	-7.8	nt	nt
Cn1c(SCC(=O)Nc2ccc(C(=O)O)cc2)nc2scc(-c3ccccc3Cl)c2c1=O	-3.3	9.7	0.4	2.2	0.7	-7.3	nt	nt
SMILES	CHO parental Ca	OX1R antag-1	OXTR ag	OXTR potentiate	V1aR counter	OX1R antag-2	OX1R Ca confirm	CHO Ca triplic
CN(C)c1ccc(/C=C/C=C2/SC(=S)N(c3ccccc3)C2=O)cc1	26.9	8.8	6.2	-31.1	7.4	35.8	57.2*	59.8*
O=C(N/N=C/c1ccc(OC(=O)c2cccs2)cc1)c1ccccn1	-9.2	11.8	1.7	-9.4	1.4	-12.4	nt	nt
CCCN(CC(=O)Nc1cc(Cl)ccc1Cl)C(=O)c1ccc2n[nH]nc2c1	-21.5	0.7	-0.3	-6.5	1.4	-25.6	nt	nt
O=C1Nc2ccccc2C1=Nc1cccc([N+](=O)[O-])c1	-6.8	21.1	1.1	-4.2	-0.2	-12.3	nt	nt
O=S(=O)(Nc1ccc(Br)cn1)c1ccc(Cl)s1	-15.8	12.6	-1.4	-2.2	-0.3	-13.9	nt	nt
Nc1ncnc(NCc2ccccc2)c1[N+](=O)[O-]	-11.9	34.5	-0.3	3.8	0.8	-16.7	nt	nt
CC1(c2nnc(-c3ccc(F)cc3)o2)CC(c2ccccc2)=NO1 (stereo unspecified)	-4.6	24.9	-0.3	-0.1	-0.3	-9.0	nt	nt
Nc1nccc(/C=C/c2c(F)cccc2Cl)n1	-12.2	27.9	-1.9	-13.0	-1.4	-24.0	nt	nt
CN(C)CCCN(C(=O)c1ccc2c(c1)OCCO2)c1nc2cc3c(cc2s1)OCO3	-7.8	4.8	1.5	-3.4	0.7	-15.3	nt	nt
COCCCNC(=O)Cc1c(C)c2c(cc(C)c3c(C(C)(C)C)coc32)oc1=O	-22.0	2.3	-0.4	-8.4	2.6	-27.9	nt	nt
